Data taken from ChEMBL document CHEMBL1649256, “Comparison of assessment of oxygen consumption, Etest, and CLSI M38-A2 broth microdilution methods for evaluation of the susceptibility of Aspergillus fumigatus to posaconazole” (2009).
≈ marks a conversion by molar mass, not a printed value.

Columns and labels:
Assay type in all cases: functional
Aspergillus fumigatus [1] = assay: Antimicrobial activity against Aspergillus fumigatus isolate 17 after 24 hrs by Etest; details: isolate 17, 24 h
In short: (§1)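 Posaconazole Etest strips placed on RPMI 1640 agar with 2% glucose, pH 7.0, and run per the strip maker's instructions. Incubation at 35°C, with the MIC read at 24 h and at 48 h.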

Aspergillus fumigatus [2] = assay: Antimicrobial activity against Aspergillus fumigatus isolate 40 after 48 hrs by Etest; details: isolate 40, 48 h
In short: (§2)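 Posaconazole Etest strips on RPMI 1640 agar with 2% glucose, pH 7.0, run per the strip maker's instructions. Incubated at 35°C. MIC read at 24 h and at 48 h, matching the time in each line.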

Aspergillus fumigatus [3] = assay: Antimicrobial activity against Aspergillus fumigatus isolate 37 by CLSI M38-A2 broth microdilution method
In short: (§3)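 CLSI M38-A2 broth microdilution with posaconazole. MIC taken as the lowest concentration with no visible growth at 48 h. C. parapsilosis ATCC 22019 and C. krusei ATCC 6258 were included as QC strains in every run.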

Aspergillus fumigatus [4] = assay: Antimicrobial activity against Aspergillus fumigatus isolate 30 by CLSI M38-A2 broth microdilution method
In short: (§4)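 Reference broth microdilution per CLSI M38-A2. MIC read as absence of visible growth at 48 h. C. parapsilosis ATCC 22019 and C. krusei ATCC 6258 QC strains run in each test session.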

Aspergillus fumigatus [5] = assay: Antimicrobial activity against Aspergillus fumigatus isolate 1 by CLSI M38-A2 broth microdilution method
In short: (§5)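 Posaconazole broth microdilution follows CLSI M38-A2. The MIC is the lowest concentration with no visible growth at 48 h. Candida parapsilosis ATCC 22019 and Candida krusei ATCC 6258 were included as QC strains in every run.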

Aspergillus fumigatus [6] = assay: Antimicrobial activity against Aspergillus fumigatus isolate 2 by oxygen consumption method
In short: (§6)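 Conidial suspension in RPMI 1640 broth with posaconazole at 0.25 and 2 μg/ml. Tubes agitated 12 h at 37°C in a biological oxygen monitor. Available oxygen was monitored continuously, and the MIC was assigned from the oxygen quantification.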

Aspergillus fumigatus [7] = assay: Antimicrobial activity against Aspergillus fumigatus isolate 7 after 48 hrs by Etest; details: isolate 7, 48 h
Aspergillus fumigatus [8] = assay: Antimicrobial activity against Aspergillus fumigatus isolate 12 by CLSI M38-A2 broth microdilution method; in short: as §5
Aspergillus fumigatus [9] = assay: Antimicrobial activity against Aspergillus fumigatus isolate 35 after 24 hrs by Etest; details: isolate 35, 24 h; in short: as §2
Aspergillus fumigatus [10] = assay: Antimicrobial activity against Aspergillus fumigatus isolate 25 by oxygen consumption method
In short: (§7)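 Conidial suspension in RPMI 1640 broth, 1.5 ml, with two drug concentrations (0.25 and 2 μg/ml). Tubes agitated 12 h at 37°C in a biological oxygen monitor. Available oxygen monitored continuously and quantified to assign the MIC.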

Aspergillus fumigatus [11] = assay: Antimicrobial activity against Aspergillus fumigatus isolate 23 after 48 hrs by Etest; details: isolate 23, 48 h
In short: (§8)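 Etest strips on RPMI 1640 agar with 2% glucose, pH 7.0, run per manufacturer's instructions. Incubated at 35°C; MIC read at 48 h.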

Aspergillus fumigatus [12] = assay: Antimicrobial activity against Aspergillus fumigatus isolate 20 by oxygen consumption method; in short: as §7
Aspergillus fumigatus [13] = assay: Antimicrobial activity against Aspergillus fumigatus isolate 15 after 24 hrs by Etest; details: isolate 15, 24 h; in short: as §1
Aspergillus fumigatus [14] = assay: Antimicrobial activity against Aspergillus fumigatus isolate 16 by oxygen consumption method; in short: as §6
Aspergillus fumigatus [15] = assay: Antimicrobial activity against Aspergillus fumigatus isolate 49 after 48 hrs by Etest; details: isolate 49, 48 h
Aspergillus fumigatus [16] = assay: Antimicrobial activity against Aspergillus fumigatus isolate 43 by CLSI M38-A2 broth microdilution method
Aspergillus fumigatus [17] = assay: Antimicrobial activity against Aspergillus fumigatus isolate 41 after 24 hrs by Etest; details: isolate 41, 24 h; in short: as §2
Aspergillus fumigatus [18] = assay: Antimicrobial activity against Aspergillus fumigatus isolate 13 by oxygen consumption method; in short: as §6
Aspergillus fumigatus [19] = assay: Antimicrobial activity against Aspergillus fumigatus isolate 21 after 48 hrs by Etest; details: isolate 21, 48 h; in short: as §8
Aspergillus fumigatus [20] = assay: Antimicrobial activity against Aspergillus fumigatus isolate 24 by CLSI M38-A2 broth microdilution method; in short: as §4
Aspergillus fumigatus [21] = assay: Antimicrobial activity against Aspergillus fumigatus isolate 24 after 48 hrs by Etest; details: isolate 24, 48 h; in short: as §8
Aspergillus fumigatus [22] = assay: Antimicrobial activity against Aspergillus fumigatus isolate 38 after 48 hrs by Etest; details: isolate 38, 48 h; in short: as §2
Aspergillus fumigatus [23] = assay: Antimicrobial activity against Aspergillus fumigatus isolate 4 by CLSI M38-A2 broth microdilution method; in short: as §3
Aspergillus fumigatus [24] = assay: Antimicrobial activity against Aspergillus fumigatus isolate 2 after 48 hrs by Etest; details: isolate 2, 48 h; in short: as §1
Aspergillus fumigatus [25] = assay: Antimicrobial activity against Aspergillus fumigatus isolate 1 after 48 hrs by Etest; details: isolate 1, 48 h; in short: as §1
Aspergillus fumigatus [26] = assay: Antimicrobial activity against Aspergillus fumigatus isolate 24 by oxygen consumption method; in short: as §7
Aspergillus fumigatus [27] = assay: Antimicrobial activity against Aspergillus fumigatus isolate 4 after 48 hrs by Etest; details: isolate 4, 48 h; in short: as §2
Aspergillus fumigatus [28] = assay: Antimicrobial activity against Aspergillus fumigatus isolate 29 after 48 hrs by Etest; details: isolate 29, 48 h; in short: as §8
Aspergillus fumigatus [29] = assay: Antimicrobial activity against Aspergillus fumigatus isolate 35 by CLSI M38-A2 broth microdilution method; in short: as §3
Aspergillus fumigatus [30] = assay: Antimicrobial activity against Aspergillus fumigatus isolate 20 after 24 hrs by Etest; details: isolate 20, 24 h; in short: as §1
Aspergillus fumigatus [31] = assay: Antimicrobial activity against Aspergillus fumigatus isolate 44 after 24 hrs by Etest; details: isolate 44, 24 h
Aspergillus fumigatus [32] = assay: Antimicrobial activity against Aspergillus fumigatus isolate 39 after 48 hrs by Etest; details: isolate 39, 48 h; in short: as §2
Aspergillus fumigatus [33] = assay: Antimicrobial activity against Aspergillus fumigatus isolate 26 after 24 hrs by Etest; details: isolate 26, 24 h
In short: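 Etest strips on RPMI 1640 agar with 2% glucose, pH 7.0, run per manufacturer's instructions. Incubated at 35°C; MIC read at 24 h.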

Aspergillus fumigatus [34] = assay: Antimicrobial activity against Aspergillus fumigatus isolate 49 after 24 hrs by Etest; details: isolate 49, 24 h
Aspergillus fumigatus [35] = assay: Antimicrobial activity against Aspergillus fumigatus isolate 18 after 24 hrs by Etest; details: isolate 18, 24 h; in short: as §1
Aspergillus fumigatus [36] = assay: Antimicrobial activity against Aspergillus fumigatus isolate 39 by oxygen consumption method
In short: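 Conidial suspension in RPMI 1640 broth, tested at two posaconazole levels (0.25 and 2 μg/ml). Agitated for 12 h at 37°C in a biological oxygen monitor. MIC derived from continuous monitoring and quantification of the available oxygen.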

Aspergillus fumigatus [37] = assay: Antimicrobial activity against Aspergillus fumigatus isolate 5 by CLSI M38-A2 broth microdilution method
Aspergillus fumigatus [38] = assay: Antimicrobial activity against Aspergillus fumigatus isolate 19 by oxygen consumption method; in short: as §6
Aspergillus fumigatus [39] = assay: Antimicrobial activity against Aspergillus fumigatus isolate 14 by CLSI M38-A2 broth microdilution method; in short: as §5
Aspergillus fumigatus [40] = assay: Antimicrobial activity against Aspergillus fumigatus isolate 45 by CLSI M38-A2 broth microdilution method
Aspergillus fumigatus [41] = assay: Antimicrobial activity against Aspergillus fumigatus isolate 18 by oxygen consumption method; in short: as §6
Aspergillus fumigatus [42] = assay: Antimicrobial activity against Aspergillus fumigatus isolate 32 by CLSI M38-A2 broth microdilution method; in short: as §3
Aspergillus fumigatus [43] = assay: Antimicrobial activity against Aspergillus fumigatus isolate 22 after 48 hrs by Etest; details: isolate 22, 48 h; in short: as §8
Aspergillus fumigatus [44] = assay: Antimicrobial activity against Aspergillus fumigatus isolate 26 after 48 hrs by Etest; details: isolate 26, 48 h; in short: as §8

With `CC[C@@H]([C@H](C)O)n1ncn(-c2ccc(N3CCN(c4ccc(OC[C@@H]5CO[C@@](Cn6cncn6)(c6ccc(F)cc6F)C5)cc4)CC3)cc2)c1=O` [POSACONAZOLE] the MIC (Aspergillus fumigatus [1]) was 0.125 µg/mL (≈ 0.178 µM), the MIC (Aspergillus fumigatus [2]) was 0.25 µg/mL (≈ 0.357 µM) and the MIC (Aspergillus fumigatus [3]) was 0.125 µg/mL (≈ 0.178 µM). For the same compound, the MIC (Aspergillus fumigatus [4]) was 0.125 µg/mL (≈ 0.178 µM), the MIC (Aspergillus fumigatus [5]) was 1 µg/mL (≈ 1.43 µM) and the MIC (Aspergillus fumigatus [6]) was no less than 0.5 µg/mL. The MIC (Aspergillus fumigatus [7]) was 0.25 µg/mL (≈ 0.357 µM), the MIC (Aspergillus fumigatus [8]) was 0.125 µg/mL (≈ 0.178 µM) and the MIC (Aspergillus fumigatus [9]) was 0.25 µg/mL (≈ 0.357 µM). The MIC (Aspergillus fumigatus [10]) was no more than 0.25 µg/mL, the MIC (Aspergillus fumigatus [11]) was 0.25 µg/mL (≈ 0.357 µM) and the MIC (Aspergillus fumigatus [12]) was no more than 0.25 µg/mL. The MIC (Aspergillus fumigatus [13]) was 0.06 µg/mL (≈ 0.0856 µM), the MIC (Aspergillus fumigatus [14]) was no less than 0.5 µg/mL and the MIC (Aspergillus fumigatus [15]) was 0.5 µg/mL (≈ 0.713 µM). For the same compound, the MIC (Aspergillus fumigatus [16]) was 0.125 µg/mL (≈ 0.178 µM), the MIC (Aspergillus fumigatus [17]) was no more than 0.03 µg/mL and the MIC (Aspergillus fumigatus [18]) was no less than 0.5 µg/mL. For the same compound, the MIC (Aspergillus fumigatus [19]) was 0.25 µg/mL (≈ 0.357 µM), the MIC (Aspergillus fumigatus [20]) was 0.125 µg/mL (≈ 0.178 µM) and the MIC (Aspergillus fumigatus [21]) was 0.125 µg/mL (≈ 0.178 µM). The MIC (Aspergillus fumigatus [22]) was 0.125 µg/mL (≈ 0.178 µM), the MIC (Aspergillus fumigatus [23]) was 0.06 µg/mL (≈ 0.0856 µM) and the MIC (Aspergillus fumigatus [24]) was 1 µg/mL (≈ 1.43 µM). The MIC (Aspergillus fumigatus [25]) was 8 µg/mL (≈ 11.4 µM), the MIC (Aspergillus fumigatus [26]) was no more than 0.25 µg/mL and the MIC (Aspergillus fumigatus [27]) was 0.25 µg/mL (≈ 0.357 µM). The MIC (Aspergillus fumigatus [28]) was 0.25 µg/mL (≈ 0.357 µM), the MIC (Aspergillus fumigatus [29]) was 0.125 µg/mL (≈ 0.178 µM) and the MIC (Aspergillus fumigatus [30]) was 0.25 µg/mL (≈ 0.357 µM). The MIC (Aspergillus fumigatus [31]) was no more than 0.03 µg/mL, the MIC (Aspergillus fumigatus [32]) was 2 µg/mL (≈ 2.85 µM) and the MIC (Aspergillus fumigatus [33]) was 0.25 µg/mL (≈ 0.357 µM). It also gave an MIC (Aspergillus fumigatus [34]) of 0.5 µg/mL (≈ 0.713 µM), an MIC (Aspergillus fumigatus [35]) of 0.125 µg/mL (≈ 0.178 µM) and an MIC (Aspergillus fumigatus [36]) of no less than 0.5 µg/mL. It also gave an MIC (Aspergillus fumigatus [37]) of 1 µg/mL (≈ 1.43 µM), an MIC (Aspergillus fumigatus [38]) of no less than 0.5 µg/mL and an MIC (Aspergillus fumigatus [39]) of 0.125 µg/mL (≈ 0.178 µM). It also gave an MIC (Aspergillus fumigatus [40]) of 0.125 µg/mL (≈ 0.178 µM), an MIC (Aspergillus fumigatus [41]) of no more than 0.25 µg/mL and an MIC (Aspergillus fumigatus [42]) of 0.125 µg/mL (≈ 0.178 µM). For the same compound, the MIC (Aspergillus fumigatus [43]) was 0.25 µg/mL (≈ 0.357 µM) and the MIC (Aspergillus fumigatus [44]) was 0.25 µg/mL (≈ 0.357 µM).
